A word on the IC50: it is the concentration that gives 50% inhibition. Broadly, the GI50 is the concentration that inhibits growth by half. A lower GI50 goes with greater sensitivity of the cells. A word on the half-life: it is how long it takes for the measured level to halve. A lower half-life goes with fast loss.

1 compound from ChEMBL document CHEMBL3112447, “Discovery of 1-methyl-1H-imidazole derivatives as potent Jak2 inhibitors” (J Med Chem, 2014) can be followed below.

The target of series [1] is High affinity nerve growth factor receptor (Homo sapiens, UniProt P04629). The experiment in a line: Inhibition of human TrkA. In short, it runs like this: (§1)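 Panel of 82 kinases. Radiometric filter-binding assay with ATP at or near Km. Compound tested at 0.01, 0.10 and 1.0 μM. Values expressed as minimum possible fold selectivity against Jak2.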
High affinity nerve growth factor receptor, sequence (P04629 whole entry): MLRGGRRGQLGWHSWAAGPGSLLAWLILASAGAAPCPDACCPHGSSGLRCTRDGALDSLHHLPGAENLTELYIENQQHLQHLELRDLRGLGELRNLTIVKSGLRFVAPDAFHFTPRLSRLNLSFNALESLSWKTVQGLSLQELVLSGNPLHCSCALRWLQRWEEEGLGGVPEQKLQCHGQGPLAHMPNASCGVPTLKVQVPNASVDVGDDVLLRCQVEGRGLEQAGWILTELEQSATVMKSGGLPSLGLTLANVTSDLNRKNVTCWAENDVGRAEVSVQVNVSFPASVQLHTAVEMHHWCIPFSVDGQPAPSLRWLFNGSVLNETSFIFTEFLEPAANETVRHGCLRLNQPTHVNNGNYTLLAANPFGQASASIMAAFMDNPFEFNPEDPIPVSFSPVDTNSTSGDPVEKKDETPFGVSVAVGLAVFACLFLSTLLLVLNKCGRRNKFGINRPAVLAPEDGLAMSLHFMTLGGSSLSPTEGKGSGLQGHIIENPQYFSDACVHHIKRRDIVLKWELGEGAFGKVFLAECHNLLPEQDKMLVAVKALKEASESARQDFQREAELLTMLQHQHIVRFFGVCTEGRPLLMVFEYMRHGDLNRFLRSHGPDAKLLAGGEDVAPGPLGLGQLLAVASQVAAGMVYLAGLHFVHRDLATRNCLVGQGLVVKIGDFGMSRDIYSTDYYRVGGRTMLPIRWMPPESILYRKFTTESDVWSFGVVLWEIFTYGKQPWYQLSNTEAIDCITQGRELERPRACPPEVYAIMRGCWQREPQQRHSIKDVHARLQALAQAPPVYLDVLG
Series [2] in a line: Antitumor activity against human UKE1 cells xenografted in SCID mouse assessed as tumor growth inhibition at 3 mg/kg, po bid administered for 14 days measured on day 28. The class given is functional. The note with it: read-out: TGI. In short, it runs like this:
(§2)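 UKE-1 cells mixed with matrigel implanted subcutaneously in female SCID mice. On day 15, mice randomized at a mean tumor volume of about 150 mm³. Oral gavage twice daily at 3 or 10 mg/kg, or vehicle, for 14 days. Tumor volume and body weight tracked through the dosing phase.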
In general terms: A xenograft is tissue or cells of one species grown in another, often human tumour cells in immunodeficient mice.

Series [3] addresses Tyrosine-protein kinase JAK3 (Mus musculus) (UniProt Q62137). The experiment in a line: (§3) Inhibition of Jak3 in mouse BA/F3 cells expressing TEL-Jak3 assessed as inhibition of STAT5 phosphorylation by Western blotting analysis. The class given is cell-based. The note with it: BaF3.
Series [4] concerns the target Tyrosine-protein kinase JAK3 (Mus musculus, UniProt Q62137). The series is described as §3. The class given is cell-based, BaF3.
In series [5] the target is Vascular endothelial growth factor receptor 2 (Homo sapiens, UniProt P35968). The series can be described thus: Inhibition of human KDR. In short, it runs like this: as §1
Vascular endothelial growth factor receptor 2, sequence (P35968 whole entry): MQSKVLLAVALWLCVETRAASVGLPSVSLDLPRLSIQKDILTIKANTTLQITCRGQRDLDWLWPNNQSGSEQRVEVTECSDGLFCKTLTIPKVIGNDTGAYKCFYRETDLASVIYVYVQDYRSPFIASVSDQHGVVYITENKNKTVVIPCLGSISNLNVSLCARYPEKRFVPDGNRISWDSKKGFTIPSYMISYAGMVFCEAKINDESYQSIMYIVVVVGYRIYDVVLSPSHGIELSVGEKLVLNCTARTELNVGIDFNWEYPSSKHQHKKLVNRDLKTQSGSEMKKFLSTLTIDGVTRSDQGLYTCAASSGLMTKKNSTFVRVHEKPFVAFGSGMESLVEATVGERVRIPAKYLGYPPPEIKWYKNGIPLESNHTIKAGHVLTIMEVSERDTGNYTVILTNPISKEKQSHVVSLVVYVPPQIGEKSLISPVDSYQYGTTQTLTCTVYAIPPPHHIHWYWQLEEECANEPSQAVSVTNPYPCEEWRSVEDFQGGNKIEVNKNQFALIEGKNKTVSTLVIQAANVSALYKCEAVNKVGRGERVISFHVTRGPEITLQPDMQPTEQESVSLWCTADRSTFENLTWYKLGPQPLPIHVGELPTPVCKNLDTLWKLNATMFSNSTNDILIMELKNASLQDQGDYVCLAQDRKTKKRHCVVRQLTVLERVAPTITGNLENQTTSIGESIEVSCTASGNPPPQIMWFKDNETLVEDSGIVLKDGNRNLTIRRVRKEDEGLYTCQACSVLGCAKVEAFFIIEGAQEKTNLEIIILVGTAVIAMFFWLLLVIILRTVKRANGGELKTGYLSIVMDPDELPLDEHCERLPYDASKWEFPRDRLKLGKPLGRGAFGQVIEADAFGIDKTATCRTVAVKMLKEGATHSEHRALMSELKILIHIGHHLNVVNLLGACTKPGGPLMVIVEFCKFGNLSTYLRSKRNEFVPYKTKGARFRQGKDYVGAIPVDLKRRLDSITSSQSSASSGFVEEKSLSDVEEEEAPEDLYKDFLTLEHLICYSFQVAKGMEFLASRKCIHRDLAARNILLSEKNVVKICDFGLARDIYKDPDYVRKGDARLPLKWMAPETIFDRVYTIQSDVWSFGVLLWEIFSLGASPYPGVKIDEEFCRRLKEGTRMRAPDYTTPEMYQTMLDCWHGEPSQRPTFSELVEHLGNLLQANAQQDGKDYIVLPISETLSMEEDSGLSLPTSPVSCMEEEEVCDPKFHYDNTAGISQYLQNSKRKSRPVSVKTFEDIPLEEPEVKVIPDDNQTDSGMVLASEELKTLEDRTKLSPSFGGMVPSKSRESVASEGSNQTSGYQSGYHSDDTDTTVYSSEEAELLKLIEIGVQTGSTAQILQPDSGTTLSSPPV
Series [6] addresses Fibroblast growth factor receptor 1 (Homo sapiens, UniProt P11362). The series can be described thus: Inhibition of human FGFR1. In short, it runs like this:
as §1

Series [7] deals with Serine/threonine-protein kinase SIK1 (Homo sapiens, UniProt P57059). The experiment in a line: Inhibition of human SIK. Put shortly: as §1
Serine/threonine-protein kinase SIK1, sequence (P57059 whole entry): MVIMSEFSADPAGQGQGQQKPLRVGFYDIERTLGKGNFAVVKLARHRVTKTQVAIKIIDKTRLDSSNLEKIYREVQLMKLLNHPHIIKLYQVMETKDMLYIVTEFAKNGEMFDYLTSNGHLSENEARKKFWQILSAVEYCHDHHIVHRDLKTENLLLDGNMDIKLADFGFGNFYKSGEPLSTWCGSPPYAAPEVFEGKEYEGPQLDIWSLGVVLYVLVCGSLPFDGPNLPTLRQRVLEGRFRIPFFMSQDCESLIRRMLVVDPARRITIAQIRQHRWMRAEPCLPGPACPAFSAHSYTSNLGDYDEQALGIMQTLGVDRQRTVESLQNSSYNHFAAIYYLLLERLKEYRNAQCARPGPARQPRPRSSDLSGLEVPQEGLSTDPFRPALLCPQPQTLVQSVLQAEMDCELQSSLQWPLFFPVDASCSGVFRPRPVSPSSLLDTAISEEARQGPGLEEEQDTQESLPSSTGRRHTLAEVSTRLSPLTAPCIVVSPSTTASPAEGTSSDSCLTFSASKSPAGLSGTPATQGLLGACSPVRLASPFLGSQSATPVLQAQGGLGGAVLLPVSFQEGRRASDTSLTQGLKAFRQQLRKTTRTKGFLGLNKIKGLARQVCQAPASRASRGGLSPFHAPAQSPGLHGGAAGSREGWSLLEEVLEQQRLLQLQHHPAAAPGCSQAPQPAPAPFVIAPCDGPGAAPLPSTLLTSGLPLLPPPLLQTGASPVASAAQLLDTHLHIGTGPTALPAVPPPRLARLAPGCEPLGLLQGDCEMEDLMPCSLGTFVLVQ
Series [8] concerns the target Aurora kinase A (Homo sapiens, UniProt O14965). The series can be described thus: Inhibition of human aurora A kinase. In short, it runs like this:
as §1

For series [9], the target named is Vascular endothelial growth factor receptor 3 (Homo sapiens, UniProt P35916). The experiment in a line: Inhibition of human Flt4. Put shortly:
as §1

Series [10] concerns Mus musculus. The series can be described thus: In vivo inhibition of Jak2 in mouse transfected with mouse BA/F3 cells expressing TEL-Jak2 assessed as inhibition of STAT5 phosphorylation at 10 mg/kg, po after 12 hrs by Western blotting analysis. The class given is functional. The note with it: BaF3, 12 h. In short, it runs like this: (§4)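 Mice bearing BaF3 TEL-JAK2 cells given a single oral dose of 3, 5 or 10 mg/kg and sacrificed at various times after dosing. Spleen lysates probed for phospho-STAT5 and total STAT5 by Western blot, and pSTAT5 inhibition assessed.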
Background: In western blotting, separated proteins are transferred to a membrane and probed.

Series [11] addresses Proto-oncogene tyrosine-protein kinase receptor Ret (Homo sapiens, UniProt P07949). The experiment in a line: Inhibition of human Ret. Put shortly: as §1
Series [12] has as its system Mus musculus. The series can be described thus: In vivo inhibition of Jak2 in mouse transfected with mouse BA/F3 cells expressing TEL-Jak2 assessed as inhibition of STAT5 phosphorylation at 3 mg/kg, po after 8 hrs by Western blotting analysis. The class given is functional. The note with it: BaF3, 8 h. Put shortly:
as §4

Series [13] can be described thus: Cytotoxicity against mouse BA/F3 cells expressing TEL-Tyk2 after 72 hrs by MTS assay. As to conditions: BaF3, 72 h. The class given is functional. Put shortly: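 BaF3 cells transfected with the kinase domain of Jak1, Jak3 or Tyk2 (TEL fusions). Growth inhibition measured as the counter-screen for cellular selectivity.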
A short description of series [14]: Cytotoxicity against human UKE1 cells expressing Jak2 V617F mutant after 72 hrs by MTS assay. The class given is functional. As to conditions: UKE1, 72 h. On the technique in general: Formazan colour is commonly taken as a measure of viable cells.
For series [15], the system named is Canis familiaris. The series can be described thus: Oral bioavailability in beagle dog at 10 mg/kg. The class given is ADME, organism-based, Canis lupus familiaris. The note with it: in vivo. Put shortly:
(§5)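 Male beagle dogs. Oral dose 10 mg/kg in 0.1% HPMC, pH 2. IV dose 2.5 mg/kg in 20% TEG/D5W. […] Clearance, Vdss, half-life and oral bioavailability (F%) derived from the plasma profiles.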

In series [16] the target is Tyrosine-protein kinase JAK1 (Mus musculus) (UniProt P52332). The experiment in a line: (§6) Inhibition of Jak1 in mouse BA/F3 cells expressing TEL-Jak1 assessed as inhibition of STAT5 phosphorylation by Western blotting analysis. The class given is cell-based. As to conditions: BaF3.
Series [17] deals with Tyrosine-protein kinase JAK1 (Mus musculus, UniProt P52332). Described as §6. The class given is cell-based, BaF3.
Series [18] is described as follows: Volume of distribution at steady state in beagle dog at 2.5 mg/kg, iv. The class given is ADME, organism-based, Canis lupus familiaris. The note with it: in vivo, read-out: Vdss. Also noted: dose 2.5 mg/kg, route intravenous. In short, it runs like this: as §5
The nature of series [19]: Antitumor activity against human UKE1 cells xenografted in SCID mouse assessed as tumor growth inhibition at 10 mg/kg, po bid administered for 14 days measured on day 28. The class given is functional. The note with it: read-out: TGI. In short, it runs like this: as §2
Series [20] deals with Tyrosine-protein kinase ABL1 (Homo sapiens, UniProt P00519). The series can be described thus: Inhibition of human Abl. In short, it runs like this: as §1
Series [21] deals with Casein kinase II subunit alpha' (Homo sapiens, UniProt P19784). The series can be described thus: Inhibition of human CK2alpha2. Put shortly: as §1
A short description of series [22]: Cytotoxicity against human SET2 cells expressing Jak2 V617F mutant after 72 hrs by MTS assay. As to conditions: SET-2, 72 h. The class given is functional.
The subject of series [23] is Mus musculus. The experiment in a line: Toxicity in SCID mouse xenografted with human UKE1 cells assessed as body weight loss at 3 mg/kg, po bid administered for 14 days measured on day 31 (reference value: 7.1%). The class given is organism-based. On the set-up: dose 3 mg/kg, route oral. As to conditions: in vivo, 336 h. In short, it runs like this:
as §2

The nature of series [24]: Half life in Wistar rat at 10 mg/kg, po and 3 mg/kg, iv. The class given is ADME, organism-based. The note with it: in vivo. Put shortly: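 Rat pharmacokinetics. Oral dose 10 mg/kg in 0.1% HPMC. IV dose 3 mg/kg in 40% DMA/40% PEG/20% saline. Clearance, half-life, Vdss and oral bioavailability derived from the plasma profiles.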

Vascular endothelial growth factor receptor 3, sequence (P35916 whole entry): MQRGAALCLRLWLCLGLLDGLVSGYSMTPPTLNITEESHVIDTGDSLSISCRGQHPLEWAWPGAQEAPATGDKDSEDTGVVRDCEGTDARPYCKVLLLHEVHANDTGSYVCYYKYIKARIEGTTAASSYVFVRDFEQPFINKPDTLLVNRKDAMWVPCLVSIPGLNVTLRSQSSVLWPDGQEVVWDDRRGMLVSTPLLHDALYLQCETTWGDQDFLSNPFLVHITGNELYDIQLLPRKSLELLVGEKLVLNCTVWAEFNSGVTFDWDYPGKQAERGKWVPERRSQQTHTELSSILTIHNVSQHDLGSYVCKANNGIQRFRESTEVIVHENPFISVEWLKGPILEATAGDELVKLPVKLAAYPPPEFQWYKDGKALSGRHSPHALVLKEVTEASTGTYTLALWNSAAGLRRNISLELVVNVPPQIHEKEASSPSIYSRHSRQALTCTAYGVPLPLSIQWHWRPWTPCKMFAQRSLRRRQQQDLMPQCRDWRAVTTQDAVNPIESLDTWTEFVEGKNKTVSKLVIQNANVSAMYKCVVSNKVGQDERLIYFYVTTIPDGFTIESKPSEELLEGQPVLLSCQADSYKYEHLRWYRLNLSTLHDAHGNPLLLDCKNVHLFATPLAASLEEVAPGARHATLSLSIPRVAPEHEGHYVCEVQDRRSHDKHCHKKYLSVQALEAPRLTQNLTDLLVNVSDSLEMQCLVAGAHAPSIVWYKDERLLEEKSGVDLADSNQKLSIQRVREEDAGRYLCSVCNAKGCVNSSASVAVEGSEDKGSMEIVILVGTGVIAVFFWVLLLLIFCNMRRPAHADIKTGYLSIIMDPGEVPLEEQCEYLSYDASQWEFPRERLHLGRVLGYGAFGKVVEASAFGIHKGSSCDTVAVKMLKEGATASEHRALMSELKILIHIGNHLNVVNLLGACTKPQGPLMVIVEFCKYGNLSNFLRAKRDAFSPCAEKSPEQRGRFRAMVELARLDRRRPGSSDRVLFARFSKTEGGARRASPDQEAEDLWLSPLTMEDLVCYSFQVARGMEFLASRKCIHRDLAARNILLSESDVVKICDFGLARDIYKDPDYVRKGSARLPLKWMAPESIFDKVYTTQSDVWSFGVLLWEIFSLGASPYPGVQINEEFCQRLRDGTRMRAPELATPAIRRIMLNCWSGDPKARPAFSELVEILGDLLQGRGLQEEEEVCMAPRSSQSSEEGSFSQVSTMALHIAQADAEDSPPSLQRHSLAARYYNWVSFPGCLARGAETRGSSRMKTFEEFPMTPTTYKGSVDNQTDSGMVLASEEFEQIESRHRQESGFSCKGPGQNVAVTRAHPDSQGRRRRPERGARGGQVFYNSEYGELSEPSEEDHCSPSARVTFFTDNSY
Fibroblast growth factor receptor 1, sequence (P11362 whole entry): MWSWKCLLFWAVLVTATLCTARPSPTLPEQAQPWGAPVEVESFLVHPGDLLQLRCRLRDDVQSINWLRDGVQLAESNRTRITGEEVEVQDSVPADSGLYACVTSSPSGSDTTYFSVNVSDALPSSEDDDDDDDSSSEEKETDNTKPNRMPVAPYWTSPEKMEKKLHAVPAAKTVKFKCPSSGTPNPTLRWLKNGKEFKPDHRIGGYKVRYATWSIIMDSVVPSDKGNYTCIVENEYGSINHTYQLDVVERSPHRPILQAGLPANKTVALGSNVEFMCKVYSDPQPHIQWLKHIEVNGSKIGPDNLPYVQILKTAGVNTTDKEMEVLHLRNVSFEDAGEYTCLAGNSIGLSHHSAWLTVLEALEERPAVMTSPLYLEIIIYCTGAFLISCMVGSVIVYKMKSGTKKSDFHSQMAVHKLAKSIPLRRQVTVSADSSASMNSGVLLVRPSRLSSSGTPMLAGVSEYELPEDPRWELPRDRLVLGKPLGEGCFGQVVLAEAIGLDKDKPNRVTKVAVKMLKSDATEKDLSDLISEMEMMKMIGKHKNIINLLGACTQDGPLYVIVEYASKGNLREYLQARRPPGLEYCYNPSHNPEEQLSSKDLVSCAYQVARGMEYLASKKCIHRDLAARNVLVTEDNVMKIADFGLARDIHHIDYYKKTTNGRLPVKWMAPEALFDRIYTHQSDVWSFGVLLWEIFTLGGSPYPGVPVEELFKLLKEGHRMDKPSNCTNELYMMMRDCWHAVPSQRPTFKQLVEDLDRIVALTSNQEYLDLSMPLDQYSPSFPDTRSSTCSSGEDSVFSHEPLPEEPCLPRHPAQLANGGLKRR

`C[C@H](Nc1nc(Nc2cn(C)cn2)c2cc[nH]c2n1)c1ncc(F)cn1`: the half-maximal inhibitory concentration (IC50) amounted to 35 nM in series [1]; 2000 nM in [4]; 22 nM in series [5]; 50 nM in series [6]; 190 nM in series [7]; 58 nM in [8]. Further, the concentration for half-maximal inhibition (IC50) in [9] turned out to be 40 nM; in series [11], 46 nM; in series [17] it was 260 nM; in [20], 25 nM; in [21], 2.7 nM. Moreover, the results for the inhibition in vivo at 3 mg/kg in series [2] and in [12] were 50% and 30%, respectively. The inhibition entry in [3] and in series [16] was “Dose-dependent effect” each time. The values for the inhibition in vivo at 10 mg/kg in series [10] and in [19] were 50% and 77%, respectively. Besides, the values for the GI50 in series [13], in [14] and in series [22] were 760 nM, 55 nM and 14 nM, respectively. In series [15], the F worked out at 64%. Further, the Vd in series [18] amounted to 1.9 L/kg. For the same compound, the Activity in [23] is reported as 7.2%. In [24], the half-life is 1.6 h.
